Measurements as given in ChEMBL document CHEMBL1914423, “New imidazo[2,1-b]thiazole derivatives: synthesis, in vitro anticancer evaluation, and in silico studies” (Eur J Med Chem, 2011).

Experiments:
[1] = system: CCRF-CEM; assay: Anticancer activity against human CCRF-CEM cells after 48 hrs by SRB assay; format: functional; conditions: for CC50: read-out: LC50 (the source's name)
Summary of the method: (§1)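 NCI five-dose screen. Cells in RPMI 1640 with 5% FBS and 2 mM L-glutamine, seeded at 5000–40,000 cells/well according to doubling time, then pre-incubated 24 h at 37 °C in 5% CO2. Drugs dissolved in DMSO, five concentrations by 10-fold or 1/2-log dilution. Cells fixed with TCA, SRB-stained, A515 read. IC50 solved from [(Ti−Tz)/(C−Tz)]×100 = 50.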

[2] = system: HL-60(TB); assay: Anticancer activity against human HL-60(TB) cells after 48 hrs by SRB assay; format: functional; conditions: HL-60, 48 h
Summary of the method: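 NCI-60 five-dose screen. Cells grown in RPMI 1640 with 5% FBS and 2 mM L-glutamine, seeded at 5000–40,000 cells/well, and held 24 h at 37 °C and 5% CO₂ before drug. DMSO stocks were diluted into five concentrations (10-fold or ½-log steps). Settled suspension cells were fixed with cold TCA, SRB-stained, and read at 515 nm. […] was taken where [(Ti−Tz)/(C−Tz)]×100 = 50.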

[3] = system: RPMI-8226; assay: Anticancer activity against human RPMI8226 cells after 48 hrs by SRB assay; format: functional; conditions: RPMI-8226, 48 h
[4] = system: HOP-62; assay: Anticancer activity against human HOP62 cells after 48 hrs by SRB assay; format: functional; conditions: HOP-62, 48 h; summary of the method: as §1
[5] = system: NCI-H226; assay: Anticancer activity against human NCI-H226 cells after 48 hrs by SRB assay; format: functional; conditions: NCI-H226, 48 h
[6] = system: NCI-H23; assay: Anticancer activity against human NCI-H23 cells after 48 hrs by SRB assay; format: functional; conditions: NCI-H23, 48 h
[7] = system: NCI-H460; assay: Anticancer activity against human NCI-H460 cells after 48 hrs by SRB assay; format: functional; conditions: NCI-H460, 48 h
[8] = system: HCT-15; assay: Anticancer activity against human HCT15 cells after 48 hrs by SRB assay; format: functional; conditions: HCT-15, 48 h; for CC50: read-out: LC50 (the source's name); summary of the method: as §1
[9] = system: HT-29; assay: Anticancer activity against human HT-29 cells after 48 hrs by SRB assay; format: functional; conditions: HT-29, 48 h; for CC50: read-out: LC50 (the source's name); summary of the method: as §1
[10] = system: SW-620; assay: Anticancer activity against human SW620 cells after 48 hrs by SRB assay; format: functional; conditions: SW-620, 48 h; for CC50: read-out: LC50 (the source's name)
Summary of the method: (§2)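 NCI-60 five-dose mode: cells in RPMI 1640 with 5% FBS and 2 mM glutamine, plated at 5000–40,000 cells/well, and preincubated 24 h, with time-zero plates TCA-fixed. Drug given at five concentrations (10-fold or ½-log serial dilutions). Cold TCA fixation 60 min at 4 °C, SRB stain, Tris solubilization, A515. IC50 taken where [(Ti−Tz)/(C−Tz)]×100 = 50.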

[11] = system: SF-268; assay: Anticancer activity against human SF268 cells after 48 hrs by SRB assay; format: functional; conditions: SF-268, 48 h; for CC50: read-out: LC50 (the source's name)
[12] = system: SF-539; assay: Anticancer activity against human SF539 cells after 48 hrs by SRB assay; format: functional; conditions: SF-539, 48 h; for CC50: read-out: LC50 (the source's name)
[13] = system: SNB-19; assay: Anticancer activity against human SNB19 cells after 48 hrs by SRB assay; format: functional; conditions: SNB-19, 48 h; for CC50: read-out: LC50 (the source's name)
[14] = system: LOX IMVI; assay: Anticancer activity against human LOXIMVI cells after 48 hrs by SRB assay; format: functional; conditions: for CC50: read-out: LC50 (the source's name); summary of the method: as §1
[15] = system: Malme-3M; assay: Anticancer activity against human MALME-3M cells after 48 hrs by SRB assay; format: functional; conditions: for CC50: read-out: LC50 (the source's name); summary of the method: as §1
[16] = system: SK-MEL-28; assay: Anticancer activity against human SK-MEL-28 cells after 48 hrs by SRB assay; format: functional; conditions: SK-MEL-28, 48 h; for CC50: read-out: LC50 (the source's name)
[17] = system: SK-MEL-5; assay: Anticancer activity against human SK-MEL-5 cells after 48 hrs by SRB assay; format: functional; conditions: SK-MEL-5, 48 h; for CC50: read-out: LC50 (the source's name)
[18] = system: UACC-257; assay: Anticancer activity against human UACC257 cells after 48 hrs by SRB assay; format: functional; conditions: UACC-257, 48 h; for CC50: read-out: LC50 (the source's name); summary of the method: as §2
[19] = system: IGROV-1; assay: Anticancer activity against human IGROV1 cells after 48 hrs by SRB assay; format: functional; conditions: IGROV-1, 48 h; for CC50: read-out: LC50 (the source's name); summary of the method: as §1
[20] = system: OVCAR-4; assay: Anticancer activity against human OVCAR4 cells after 48 hrs by SRB assay; format: functional; conditions: OVCAR-4, 48 h
[21] = system: OVCAR-5; assay: Anticancer activity against human OVCAR5 cells after 48 hrs by SRB assay; format: functional; conditions: OVCAR-5, 48 h
[22] = system: OVCAR-8; assay: Anticancer activity against human OVCAR8 cells after 48 hrs by SRB assay; format: functional; conditions: OVCAR-8, 48 h
[23] = system: NCI/ADR-RES; assay: Anticancer activity against human NCI/ADR-RES cells after 48 hrs by SRB assay; format: functional; conditions: for CC50: read-out: LC50 (the source's name)
[24] = system: CAKI-1; assay: Anticancer activity against human Caki1 cells after 48 hrs by SRB assay; format: functional; conditions: CAKI-1, 48 h; for CC50: read-out: LC50 (the source's name); summary of the method: as §1
[25] = system: SN12C; assay: Anticancer activity against human SN12C cells after 48 hrs by SRB assay; format: functional; conditions: for CC50: read-out: LC50 (the source's name)
[26] = system: UO-31; assay: Anticancer activity against human UO31 cells after 48 hrs by SRB assay; format: functional; conditions: UO-31, 48 h; for CC50: read-out: LC50 (the source's name); summary of the method: as §2
[27] = system: M14; assay: Antiproliferative activity against human M14 cells after 48 hrs by MTT assay; format: functional, cell-based; conditions: M14, 48 h
[28] = system: SK-MEL-28; assay: Antiproliferative activity against human SK-MEL-28 cells after 48 hrs by MTT assay; format: functional, cell-based; conditions: SK-MEL-28, 48 h
[29] = system: UACC-257; assay: Antiproliferative activity against human UACC257 cells after 48 hrs by MTT assay; format: functional, cell-based; conditions: UACC-257, 48 h
[30] = read-out: LC50 (the source's name)

O=C(NCCNc1nccc(-c2c(-c3cccc(O)c3)nc3sccn23)n1)Nc1cccc(C(F)(F)F)c1
GI50 [1]: 3.25 µM | TGI [1]: 13.7 µM | CC50 [1]: > 100 µM | GI50 [2]: 2.85 µM | LC50 [2]: > 100 µM | TGI [2]: 6.03 µM | GI50 [3]: 2.52 µM | LC50 [3]: > 100 µM | TGI [3]: 5.46 µM | GI50 [4]: 8.33 µM | LC50 (concentration killing 50% of starting cells) [4]: 61 µM | TGI [4]: 23.4 µM | GI50 [5]: 9.99 µM | LC50 (concentration killing 50% of tumour cells) [5]: 81 µM | TGI [5]: 28.5 µM | GI50 [6]: 4.62 µM | LC50 (50% lethal concentration) [6]: > 100 µM | TGI [6]: 32.5 µM | GI50 [7]: 4.79 µM | LC50 [7]: 83.5 µM | TGI [7]: 20.8 µM | GI50 [8]: 4.26 µM | TGI [8]: 24.1 µM | CC50 [8]: > 100 µM | GI50 [9]: 3.45 µM | TGI [9]: 10.8 µM | CC50 [9]: 49.9 µM | GI50 [10]: 3.84 µM | TGI [10]: 13.4 µM | CC50 [10]: 64.5 µM | GI50 [11]: 3.45 µM | TGI [11]: 14.6 µM | CC50 [11]: > 100 µM | GI50 [12]: 13.1 µM | TGI [12]: 36.9 µM | CC50 [12]: > 100 µM | GI50 [13]: 5.08 µM | TGI [13]: 36.2 µM | CC50 [13]: > 100 µM | GI50 [14]: 4.05 µM | TGI [14]: 26.2 µM | CC50 [14]: > 100 µM | GI50 [15]: 2.09 µM | TGI [15]: 7.3 µM | CC50 [15]: 50.7 µM | GI50 [16]: 2.68 µM | TGI [16]: 10 µM | CC50 [16]: 62.2 µM | GI50 [17]: 2.62 µM | TGI [17]: 8.43 µM | CC50 [17]: 28.9 µM | GI50 [18]: 2.51 µM | TGI [18]: 6.94 µM | CC50 [18]: 59.8 µM | GI50 [19]: 3.48 µM | TGI [19]: 13.1 µM | CC50 [19]: 93.4 µM | GI50 [20]: 3.97 µM | TGI [20]: 14.2 µM | CC50 [20, 30]: 39.7 µM | GI50 [21]: 16.3 µM | TGI [21]: 65.3 µM | CC50 [21, 30]: > 100 µM | GI50 [22]: 3.56 µM | TGI [22]: 11 µM | CC50 [22, 30]: 37.6 µM | GI50 [23]: 26.9 µM | TGI [23]: > 100 µM | CC50 [23]: > 100 µM | GI50 [24]: 14.2 µM | TGI [24]: 50.5 µM | CC50 [24]: > 100 µM | GI50 [25]: 3.42 µM | TGI [25]: 20 µM | CC50 [25]: > 100 µM | GI50 [26]: 3.25 µM | TGI [26]: 16.8 µM | CC50 [26]: 98.1 µM

O=C(NCCNc1nccc(-c2c(-c3cccc(O)c3)nc3sccn23)n1)c1ccccc1O
IC50 [27]: 0.335 µM | IC50 [28]: 0.683 µM | IC50 [29]: 0.651 µM | GI50 [1]: 3.43 µM | TGI [1]: > 100 µM | CC50 [1]: > 100 µM | GI50 [2]: 4.95 µM | LC50 [2]: > 100 µM | TGI [2]: > 100 µM | GI50 [3]: 3.55 µM | LC50 [3]: > 100 µM | TGI [3]: > 100 µM | GI50 [4]: 3.59 µM | LC50 (concentration killing 50% of starting cells) [4]: > 100 µM | TGI [4]: 32.5 µM | GI50 [5]: 4.61 µM | LC50 (concentration killing 50% of tumour cells) [5]: > 100 µM | TGI [5]: 29.6 µM | GI50 [6]: 11.5 µM | LC50 (50% lethal concentration) [6]: > 100 µM | TGI [6]: 67.7 µM | GI50 [7]: 7.88 µM | LC50 [7]: > 100 µM | TGI [7]: 31 µM | GI50 [8]: 3.83 µM | TGI [8]: 24.5 µM | CC50 [8]: > 100 µM | GI50 [9]: 4.22 µM | TGI [9]: 15.3 µM | CC50 [9]: 40.8 µM | GI50 [10]: 5.43 µM | TGI [10]: 49.5 µM | CC50 [10]: > 100 µM | GI50 [11]: 3.59 µM | TGI [11]: 24.9 µM | CC50 [11]: > 100 µM | GI50 [12]: 11.9 µM | TGI [12]: > 100 µM | CC50 [12]: > 100 µM | GI50 [13]: 5.02 µM | TGI [13]: > 100 µM | CC50 [13]: > 100 µM | GI50 [14]: 0.335 µM | TGI [14]: 16.4 µM | CC50 [14]: 75.1 µM | GI50 [15]: 0.433 µM | TGI [15]: 11.8 µM | CC50 [15]: 45.1 µM | GI50 [16]: 0.161 µM | TGI [16]: 11.1 µM | CC50 [16]: 61.2 µM | GI50 [17]: 4.57 µM | TGI [17]: 53.3 µM | CC50 [17]: > 100 µM | GI50 [18]: 6.41 µM | TGI [18]: 73.6 µM | CC50 [18]: > 100 µM | GI50 [19]: 17.4 µM | TGI [19]: 92.9 µM | CC50 [19]: > 100 µM | GI50 [23]: 5.05 µM | TGI [23]: 68.5 µM | CC50 [23]: > 100 µM | GI50 [24]: 3.71 µM | TGI [24]: 55.6 µM | CC50 [24]: > 100 µM | GI50 [25]: 2.84 µM | TGI [25]: 74.9 µM | CC50 [25]: > 100 µM | GI50 [26]: 5.68 µM | TGI [26]: 19.7 µM | CC50 [26]: 72.8 µM
